Activity calls are given as the source filed them. The rule behind the calls is not given here.
Assays:
MV4-11 [1] = assay: Antiproliferative activity against human MV4-11 cells after 72 hrs by Celltiter-Glo assay; type: functional; details: MV4-11, 72 h
Summary of the method: (§1)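 Cells seeded at 3000/well in 96-well plates, exposed to serially diluted compound for 72 h at 37 °C, 5% CO2. Viability read by CellTiter-Glo luminescence and normalized to DMSO control. GI50 derived from curve fit, mean of three independent measurements. Culture media: DMEM/10% FBS for adherent lines; IMDM for MV4-11 and MEC-1/2; RPMI 1640 for suspension lines and CHL.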

[2] = Antiproliferative activity against human MEC1 cells after 72 hrs by Celltiter-Glo assay; type: functional; details: MEC1, 72 h; summary of the method: as §1
CDK9/Cyclin K = CDK9/Cyclin K (Homo sapiens, UniProt P50750); assay: Inhibition of CDK9/Cyclin K (unknown origin) using PDKtide as substrate incubated at 37 degreeC for 1 hr followed by incubation at room temperature for 5 mins by ADP-Glo reagent based luminescence assay; type: protein-complex assay
[3] = Antiproliferative activity against Chinese hamster CHL cells after 72 hrs by Celltiter-Glo assay; details: Cricetulus griseus
A-375 = assay: Antiproliferative activity against human A375 cells after 72 hrs by Celltiter-Glo assay; type: functional; details: A-375, 72 h; summary of the method: as §1
A-431 = assay: Antiproliferative activity against human A431 cells after 72 hrs by Celltiter-Glo assay; type: functional; details: A-431, 72 h; summary of the method: as §1
SK-N-BE(2)-M17 = assay: Antiproliferative activity against human BE(2)-M17 cells after 72 hrs by Celltiter-Glo assay; type: functional; details: SK-N-BE(2)-M17, 72 h; summary of the method: as §1
GISTT1 = assay: Antiproliferative activity against human GISTT1 cells after 72 hrs by Celltiter-Glo assay; type: functional; details: GISTT1, 72 h; summary of the method: as §1
COLO 205 = assay: Antiproliferative activity against human COLO205 cells after 72 hrs by Celltiter-Glo assay; type: functional; details: COLO 205, 72 h; summary of the method: as §1
Ramos = assay: Antiproliferative activity against human Ramos cells after 72 hrs by Celltiter-Glo assay; type: functional; summary of the method: as §1
HL-60 [4] = assay: Antiproliferative activity against human HL60 cells after 72 hrs by Celltiter-Glo assay; type: functional; details: HL-60, 72 h; summary of the method: as §1
MOLM-13 = assay: Antiproliferative activity against human MOLM13 cells after 72 hrs by Celltiter-Glo assay; type: functional; details: MOLM-13, 72 h; summary of the method: as §1
MOLM-14 = assay: Antiproliferative activity against human MOLM14 cells after 72 hrs by Celltiter-Glo assay; type: functional; details: MOLM-14, 72 h; summary of the method: as §1
OCI-AML-3 = assay: Antiproliferative activity against human OCI-AML3 cells after 72 hrs by Celltiter-Glo assay; type: functional; details: OCI-AML-3, 72 h; summary of the method: as §1
SKM-1 = assay: Antiproliferative activity against human SKM1 cells after 72 hrs by Celltiter-Glo assay; type: functional; details: SKM-1, 72 h; summary of the method: as §1
U-937 = assay: Antiproliferative activity against human U937 cells after 72 hrs by Celltiter-Glo assay; type: functional; details: U-937, 72 h; summary of the method: as §1
[5] = Antiproliferative activity against human MEC2 cells after 72 hrs by Celltiter-Glo assay; type: functional; details: MEC2, 72 h; summary of the method: as §1
[6] = Antiproliferative activity against CHO cells after 72 hrs by Celltiter-Glo assay; type: cell-based, Cricetulus griseus; details: chinese hamster; summary of the method: as §1
MV4-11 [7] = assay: Induction of apoptosis in human MV4-11 cells assessed as decrease in caspase-3 level after 24 hrs by immunoblotting analysis; type: functional, cell-based
Homo sapiens [8] = species on record: Homo sapiens; assay: Induction of apoptosis in human MEC1 cells assessed as decrease in caspase-3 level after 24 hrs by immunoblotting analysis; type: functional, cell-based
HL-60 [9] = assay: Induction of apoptosis in human HL60 cells assessed as decrease in caspase-3 level after 24 hrs by immunoblotting analysis; type: functional, cell-based
MV4-11 [10] = assay: Induction of apoptosis in human MV4-11 cells assessed as decrease in MCL-1 level at 0.01 uM after 24 hrs by immunoblotting analysis; type: functional, cell-based
Homo sapiens [11] = species on record: Homo sapiens; assay: Induction of apoptosis in human MEC1 cells assessed as decrease in MCL-1 level at 0.01 uM after 24 hrs by immunoblotting analysis; type: functional, cell-based
HL-60 [12] = assay: Induction of apoptosis in human HL60 cells assessed as decrease in MCL-1 level at 0.01 uM after 24 hrs by immunoblotting analysis; type: functional, cell-based
MV4-11 [13] = assay: Induction of apoptosis in human MV4-11 cells assessed as decrease in c-MYC level at 0.01 uM after 24 hrs by immunoblotting analysis; type: functional, cell-based
Homo sapiens [14] = species on record: Homo sapiens; assay: Induction of apoptosis in human MEC1 cells assessed as decrease in c-MYC level at 0.01 uM after 24 hrs by immunoblotting analysis; type: functional, cell-based
HL-60 [15] = assay: Induction of apoptosis in human HL60 cells assessed as decrease in c-MYC level at 0.01 uM after 24 hrs by immunoblotting analysis; type: functional, cell-based

CDK9/Cyclin K, sequence (P50750 whole entry): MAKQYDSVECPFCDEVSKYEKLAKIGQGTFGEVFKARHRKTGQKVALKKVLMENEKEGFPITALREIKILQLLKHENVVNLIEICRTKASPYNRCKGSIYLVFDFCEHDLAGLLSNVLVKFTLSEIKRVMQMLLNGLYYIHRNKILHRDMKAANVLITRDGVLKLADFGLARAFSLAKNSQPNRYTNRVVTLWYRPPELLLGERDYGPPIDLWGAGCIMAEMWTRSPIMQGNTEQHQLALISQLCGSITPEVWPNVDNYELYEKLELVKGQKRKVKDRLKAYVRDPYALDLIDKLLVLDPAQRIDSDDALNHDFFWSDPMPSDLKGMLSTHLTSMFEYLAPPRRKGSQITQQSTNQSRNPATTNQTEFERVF
CDK9/Cyclin K, sequence (O75909 whole entry, further chain): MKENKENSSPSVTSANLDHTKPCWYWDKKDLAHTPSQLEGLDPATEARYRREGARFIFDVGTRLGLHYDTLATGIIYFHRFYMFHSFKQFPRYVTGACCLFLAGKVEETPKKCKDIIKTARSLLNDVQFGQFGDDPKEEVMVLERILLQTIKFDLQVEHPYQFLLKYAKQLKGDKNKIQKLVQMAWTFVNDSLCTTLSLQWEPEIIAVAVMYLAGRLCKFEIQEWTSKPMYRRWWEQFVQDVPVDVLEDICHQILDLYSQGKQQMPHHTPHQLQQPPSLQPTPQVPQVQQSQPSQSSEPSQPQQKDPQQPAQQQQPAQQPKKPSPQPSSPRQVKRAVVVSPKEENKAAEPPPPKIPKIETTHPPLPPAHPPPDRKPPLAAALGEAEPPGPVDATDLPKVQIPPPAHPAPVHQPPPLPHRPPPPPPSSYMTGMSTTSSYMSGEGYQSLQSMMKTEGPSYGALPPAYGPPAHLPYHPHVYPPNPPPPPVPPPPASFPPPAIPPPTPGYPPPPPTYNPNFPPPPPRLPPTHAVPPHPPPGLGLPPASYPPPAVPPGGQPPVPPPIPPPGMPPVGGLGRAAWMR

COCCN[C@H]1CC[C@H](Nc2cc(-c3csc(NCC4CC4)n3)c(Cl)cn2)CC1
GI50 (MV4-11 [1]): 740 nM
GI50 [2]: 890 nM
IC50 (CDK9/Cyclin K): 96 nM
GI50 [3]: 1400 nM

O=C(N[C@H]1CC[C@H](Nc2cc(-c3csc(NCC4CCOCC4)n3)c(Cl)cn2)CC1)C1CC1
GI50 (MV4-11 [1]): > 10000 nM
GI50 [2]: > 10000 nM
IC50 (CDK9/Cyclin K): 150 nM
GI50 [3]: > 10000 nM

COCC(=O)N[C@H]1CC[C@H](Nc2cc(-c3csc(NCC4CCOCC4)n3)c(Cl)cn2)CC1
GI50 (MV4-11 [1]): > 10000 nM
GI50 [2]: > 10000 nM
IC50 (CDK9/Cyclin K): 1890 nM
GI50 [3]: > 10000 nM

COCCN[C@H]1CC[C@H](Nc2cc(-c3csc(OCC4CCOCC4)n3)c(Cl)cn2)CC1
GI50 (MV4-11 [1]): 570 nM
GI50 [2]: 1400 nM
IC50 (CDK9/Cyclin K): 28 nM
GI50 [3]: 3300 nM

CC(C)(C)OC(=O)Nc1nc(-c2cc(F)ncc2Cl)cs1
GI50 (MV4-11 [1]): > 10000 nM
GI50 [2]: > 10000 nM
IC50 (CDK9/Cyclin K): > 10000 nM
GI50 [3]: > 10000 nM

CC(=O)N[C@H]1CC[C@H](Nc2cc(-c3csc(NCC4CCOCC4)n3)c(Cl)cn2)CC1
GI50 (MV4-11 [1]): 3600 nM
GI50 [2]: > 10000 nM
IC50 (CDK9/Cyclin K): 101 nM
GI50 [3]: > 10000 nM

COC[C@@H](C)N[C@H]1CC[C@H](Nc2cc(-c3csc(NCC4(C#N)CCOCC4)n3)c(Cl)cn2)CC1 [TAMBICICLIB]
GI50 (MV4-11 [1]): 14 nM
GI50 [2]: 47 nM
IC50 (CDK9/Cyclin K): 9 nM
GI50 [3]: 1100 nM

COCCN[C@H]1CC[C@H](Nc2cc(-c3csc(NCC4CCCCC4)n3)c(Cl)cn2)CC1
GI50 (MV4-11 [1]): 820 nM
GI50 [2]: 850 nM
IC50 (CDK9/Cyclin K): 27 nM
GI50 [3]: 8000 nM

CNc1nc(-c2cc(N[C@H]3CC[C@H](NCCOC)CC3)ncc2Cl)cs1
GI50 (MV4-11 [1]): 530 nM
GI50 [2]: 1400 nM
IC50 (CDK9/Cyclin K): 101 nM
GI50 [3]: 1900 nM

COC[C@@H](C)N[C@H]1CC[C@H](Nc2cc(-c3csc(NCC4CCOCC4)n3)c(Cl)cn2)CC1
GI50 (MV4-11 [1]): 140 nM
GI50 [2]: 310 nM
IC50 (CDK9/Cyclin K): 733 nM
GI50 [3]: 1100 nM

COCCN[C@H]1CC[C@H](Nc2cc(-c3csc(NCC4CCOC4)n3)c(Cl)cn2)CC1 (stereo partly drawn)
GI50 (MV4-11 [1]): 493 nM
GI50 [2]: 883 nM
IC50 (CDK9/Cyclin K): 90 nM
GI50 [3]: > 10000 nM

CCc1cnn2c(NCc3ccc[n+]([O-])c3)cc(N3CCCC[C@H]3CCO)nc12 [DINACICLIB]
GI50 [2]: 3.6 nM
GI50 (A-375): 11 nM
GI50 (A-431): 11 nM
GI50 (SK-N-BE(2)-M17): 21 nM
GI50 (GISTT1): 8.8 nM
GI50 (COLO 205): 6.8 nM
GI50 (Ramos): 8.6 nM
GI50 (HL-60 [4]): 8 nM
GI50 (MOLM-13): 3.3 nM
GI50 (MOLM-14): 4.5 nM
GI50 (OCI-AML-3): 13 nM
GI50 (SKM-1): 11 nM
GI50 (U-937): 10 nM
GI50 [5]: 11 nM
GI50 at 72 h [6]: 160 nM
Activity (MV4-11 [7]): Dose-dependent effect
Activity (Homo sapiens [8]): Dose-dependent effect
Activity (HL-60 [9]): Dose-dependent effect
Activity (MV4-11 [10]): Active
Activity (Homo sapiens [11]): Active
Activity (HL-60 [12]): Active
Activity (MV4-11 [13]): Active
Activity (Homo sapiens [14]): Active
Activity (HL-60 [15]): Active

COCCN[C@H]1CC[C@H](Nc2cc(-c3csc(NCC4CCOCC4)n3)c(Cl)cn2)CC1
GI50 (MV4-11 [1]): 170 nM
GI50 [2]: 1240 nM
IC50 (CDK9/Cyclin K): 2 nM
GI50 [3]: 534 nM

COCCN[C@H]1CC[C@H](Nc2cc(-c3csc(NCc4ccc(F)cc4)n3)c(Cl)cn2)CC1
GI50 (MV4-11 [1]): 880 nM
GI50 [2]: 450 nM
IC50 (CDK9/Cyclin K): 2 nM
GI50 [3]: 1100 nM

O=C(Nc1cc(-c2csc(NCC3CCOCC3)n2)c(Cl)cn1)c1ccc(F)cc1
GI50 (MV4-11 [1]): 550 nM
GI50 [2]: 3600 nM
IC50 (CDK9/Cyclin K): 2300 nM
GI50 [3]: 930 nM

COCCN[C@H]1CC[C@H](Nc2cc(-c3csc(NCC4CCC4)n3)c(Cl)cn2)CC1
GI50 (MV4-11 [1]): > 10000 nM
GI50 [2]: 2260 nM
IC50 (CDK9/Cyclin K): 107 nM
GI50 [3]: 1290 nM

COCCN[C@H]1CC[C@H](Oc2cc(-c3csc(NCC4CCOCC4)n3)c(Cl)cn2)CC1
GI50 (MV4-11 [1]): 7700 nM
GI50 [2]: > 10000 nM
IC50 (CDK9/Cyclin K): 1670 nM
GI50 [3]: > 10000 nM

Source: ChEMBL document CHEMBL4261600 (Eur J Med Chem, 2018)
